According to ChEMBL document CHEMBL3102739, “Synthesis and antiproliferative activity of conformationally restricted 1,2,3-triazole analogues of combretastatins in the sea urchin embryo model and against human cancer cell lines” (Bioorg Med Chem, 2014):

Experiments:
Assay type in all cases: functional
T47D = assay: Growth inhibition of human T47D cells after 48 hrs by SRB assay
[1] = Growth inhibition of human Hs578T cells after 48 hrs by SRB assay; settings: Hs-578T
BT-549 = assay: Growth inhibition of human BT549 cells after 48 hrs by SRB assay; settings: BT-549, 48 h
MDA-MB-231 = assay: Growth inhibition of human MDA-MB-231 cells after 48 hrs by SRB assay; settings: MDA-MB-231, 48 h
DU-145 = assay: Growth inhibition of human DU145 cells after 48 hrs by SRB assay; settings: DU-145, 48 h
MCF7 = assay: Growth inhibition of human MCF7 cells after 48 hrs by SRB assay; settings: MCF7, 48 h
[2] = Growth inhibition of human UO31 cells after 48 hrs by SRB assay; settings: UO-31, 48 h
PC-3 = assay: Growth inhibition of human PC3 cells after 48 hrs by SRB assay; settings: PC-3, 48 h
TK-10 = assay: Growth inhibition of human TK10 cells after 48 hrs by SRB assay; settings: TK-10, 48 h
SN12C = assay: Growth inhibition of human SN12C cells after 48 hrs by SRB assay
CAKI-1 = assay: Growth inhibition of human CAKI-1 cells after 48 hrs by SRB assay; settings: CAKI-1, 48 h
786-0 = assay: Growth inhibition of human 786-0 cells after 48 hrs by SRB assay; settings: 786-0, 48 h
A498 = assay: Growth inhibition of human A498 cells after 48 hrs by SRB assay; settings: A498, 48 h
SK-OV-3 = assay: Growth inhibition of human SKOV3 cells after 48 hrs by SRB assay; settings: SK-OV-3, 48 h
[3] = Growth inhibition of human NCI-ADR-RES cells after 48 hrs by SRB assay
OVCAR-8 = assay: Growth inhibition of human OVCAR8 cells after 48 hrs by SRB assay; settings: OVCAR-8, 48 h
[4] = Growth inhibition of human OVCAR4 cells after 48 hrs by SRB assay; settings: OVCAR-4, 48 h
[5] = Growth inhibition of human OVCAR5 cells after 48 hrs by SRB assay; settings: OVCAR-5, 48 h
OVCAR-3 = assay: Growth inhibition of human OVCAR3 cells after 48 hrs by SRB assay; settings: OVCAR-3, 48 h
IGROV-1 = assay: Growth inhibition of human IGROV1 cells after 48 hrs by SRB assay; settings: IGROV-1, 48 h
[6] = Growth inhibition of human UACC257 cells after 48 hrs by SRB assay; settings: UACC-257, 48 h
UACC-62 = assay: Growth inhibition of human UACC62 cells after 48 hrs by SRB assay; settings: UACC-62, 48 h
SK-MEL-5 = assay: Growth inhibition of human SK-MEL-5 cells after 48 hrs by SRB assay; settings: SK-MEL-5, 48 h
SK-MEL-2 = assay: Growth inhibition of human SK-MEL-2 cells after 48 hrs by SRB assay; settings: SK-MEL-2, 48 h
MDA-MB-435 = assay: Growth inhibition of human MDA-MB-435 cells after 48 hrs by SRB assay; settings: MDA-MB-435, 48 h
LOX IMVI = assay: Growth inhibition of human LOXIMVI cells after 48 hrs by SRB assay
U-251 = assay: Growth inhibition of human U251 cells after 48 hrs by SRB assay; settings: U-251, 48 h
SNB-75 = assay: Growth inhibition of human SNB75 cells after 48 hrs by SRB assay; settings: SNB-75, 48 h
[7] = Growth inhibition of human SF539 cells after 48 hrs by SRB assay; settings: SF-539, 48 h
SNB-19 = assay: Growth inhibition of human SNB19 cells after 48 hrs by SRB assay; settings: SNB-19, 48 h
SF-268 = assay: Growth inhibition of human SF268 cells after 48 hrs by SRB assay; settings: SF-268, 48 h
SW-620 = assay: Growth inhibition of human SW620 cells after 48 hrs by SRB assay; settings: SW-620, 48 h
HCT-15 = assay: Growth inhibition of human HCT15 cells after 48 hrs by SRB assay; settings: HCT-15, 48 h
[8] = Growth inhibition of human HCC2998 cells after 48 hrs by SRB assay; settings: HCC 2998, 48 h
HCT-116 = assay: Growth inhibition of human HCT116 cells after 48 hrs by SRB assay; settings: HCT-116, 48 h
COLO 205 = assay: Growth inhibition of human COLO205 cells after 48 hrs by SRB assay; settings: COLO 205, 48 h
NCI-H460 = assay: Growth inhibition of human NCI-H460 cells after 48 hrs by SRB assay; settings: NCI-H460, 48 h
NCI-H23 = assay: Growth inhibition of human NCI-H23 cells after 48 hrs by SRB assay; settings: NCI-H23, 48 h
[9] = Growth inhibition of human HOP92 cells after 48 hrs by SRB assay; settings: HOP-92, 48 h
HOP-62 = assay: Growth inhibition of human HOP62 cells after 48 hrs by SRB assay; settings: HOP-62, 48 h
A549 = assay: Growth inhibition of human A549 cells after 48 hrs by SRB assay; settings: A549, 48 h
SR = assay: Growth inhibition of human SR cells after 48 hrs by SRB assay
K562 = assay: Growth inhibition of human K562 cells after 48 hrs by SRB assay; settings: K562, 48 h
CCRF-CEM = assay: Growth inhibition of human CCRF-CEM cells after 48 hrs by SRB assay
HL-60(TB) = assay: Growth inhibition of human HL-60(TB) cells after 48 hrs by SRB assay; settings: HL-60, 48 h
Paracentrotus lividus [10] = assay: Antimitotic activity against sea urchin embryo model assessed as cleavage arrest of fertilized egg compound treated at 8 to 20 mins post-fertilization and 45 to 55 mins prior to first mitotic cycle completion measured 2.5 to 5.5 hrs post-fertilization
Procedure, shortened: (§1)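 Fertilized eggs are exposed 8–20 min after fertilization to 2-fold decreasing concentrations. Stocks are 10 mM in DMSO, then diluted 10-fold in 95% EtOH; final DMSO is at most 0.05% and EtOH at most 1%. Embryos are kept as a monolayer, up to 2000 embryos/mL, in filtered seawater at room temperature. The value is the threshold concentration giving cleavage alteration, embryo death before hatching or full mitotic arrest. Duplicates were run.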

Paracentrotus lividus [11] = assay: Antimitotic activity against sea urchin embryo model assessed as cleavage alteration of fertilized egg compound treated at 8 to 20 mins post-fertilization and 45 to 55 mins prior to first mitotic cycle completion measured 2.5 to 5.5 hrs post-fertilization; procedure, shortened: as §1

Compound: COc1ccc(-c2nn[nH]c2-c2cc(OC)c(OC)c(OC)c2)cc1
- GI50 (T47D): 2.66 µM
- GI50 [1]: < 0.01 µM
- GI50 (BT-549): < 0.01 µM
- GI50 (MDA-MB-231): < 0.01 µM
- GI50 (DU-145): < 0.01 µM
- GI50 (MCF7): < 0.01 µM
- GI50 [2]: 1.21 µM
- GI50 (PC-3): 0.043 µM
- GI50 (TK-10): < 0.01 µM
- GI50 (SN12C): < 0.01 µM
- GI50 (CAKI-1): < 0.01 µM
- GI50 (786-0): < 0.01 µM
- GI50 (A498): < 0.01 µM
- GI50 (SK-OV-3): < 0.01 µM
- GI50 [3]: < 0.01 µM
- GI50 (OVCAR-8): < 0.01 µM
- GI50 [4]: < 0.01 µM
- GI50 [5]: < 0.01 µM
- GI50 (OVCAR-3): < 0.01 µM
- GI50 (IGROV-1): < 0.01 µM
- GI50 [6]: < 0.01 µM
- GI50 (UACC-62): < 0.01 µM
- GI50 (SK-MEL-5): < 0.01 µM
- GI50 (SK-MEL-2): < 0.01 µM
- GI50 (MDA-MB-435): < 0.01 µM
- GI50 (LOX IMVI): < 0.01 µM
- GI50 (U-251): < 0.01 µM
- GI50 (SNB-75): < 0.01 µM
- GI50 [7]: < 0.01 µM
- GI50 (SNB-19): < 0.01 µM
- GI50 (SF-268): 0.021 µM
- GI50 (SW-620): < 0.01 µM
- GI50 (HCT-15): < 0.01 µM
- GI50 [8]: < 0.01 µM
- GI50 (HCT-116): < 0.01 µM
- GI50 (COLO 205): 0.033 µM
- GI50 (NCI-H460): < 0.01 µM
- GI50 (NCI-H23): < 0.01 µM
- GI50 [9]: < 0.01 µM
- GI50 (HOP-62): < 0.01 µM
- GI50 (A549): < 0.01 µM
- GI50 (SR): < 0.01 µM
- GI50 (K562): < 0.01 µM
- GI50 (CCRF-CEM): < 0.01 µM
- GI50 (HL-60(TB)): < 0.01 µM
- EC (Paracentrotus lividus [10]): 0.02 µM
- EC (Paracentrotus lividus [11]): 0.005 µM

Compound: COc1ccc(-c2nn[nH]c2-c2cc(OC)c3c(c2OC)OCO3)cc1
- GI50 (T47D): 0.716 µM
- GI50 [1]: 1.35 µM
- GI50 (BT-549): 0.345 µM
- GI50 (MDA-MB-231): 1.13 µM
- GI50 (DU-145): 1.42 µM
- GI50 (MCF7): 0.352 µM
- GI50 [2]: 2.96 µM
- GI50 (PC-3): 1.93 µM
- GI50 (TK-10): 6.37 µM
- GI50 (SN12C): 4.67 µM
- GI50 (CAKI-1): 0.762 µM
- GI50 (786-0): 1.4 µM
- GI50 (A498): 0.353 µM
- GI50 (SK-OV-3): 0.854 µM
- GI50 [3]: 0.296 µM
- GI50 (OVCAR-8): 1.32 µM
- GI50 [4]: 4.68 µM
- GI50 [5]: 3.63 µM
- GI50 (OVCAR-3): 0.363 µM
- GI50 (IGROV-1): 0.72 µM
- GI50 [6]: 0.595 µM
- GI50 (UACC-62): 0.42 µM
- GI50 (SK-MEL-5): 0.343 µM
- GI50 (SK-MEL-2): 0.326 µM
- GI50 (MDA-MB-435): 0.193 µM
- GI50 (LOX IMVI): 0.547 µM
- GI50 (U-251): 0.362 µM
- GI50 (SNB-75): 0.437 µM
- GI50 [7]: 0.909 µM
- GI50 (SNB-19): 1.8 µM
- GI50 (SF-268): 4.02 µM
- GI50 (SW-620): 0.385 µM
- GI50 (HCT-15): 0.454 µM
- GI50 [8]: 1.11 µM
- GI50 (HCT-116): 0.353 µM
- GI50 (COLO 205): 0.884 µM
- GI50 (NCI-H460): 0.409 µM
- GI50 (NCI-H23): 1 µM
- GI50 [9]: 0.5 µM
- GI50 (HOP-62): 0.899 µM
- GI50 (A549): 0.532 µM
- GI50 (SR): 0.304 µM
- GI50 (K562): 0.493 µM
- GI50 (CCRF-CEM): 0.684 µM
- GI50 (HL-60(TB)): 0.307 µM
- EC (Paracentrotus lividus [10]): >4 µM
- EC (Paracentrotus lividus [11]): 0.5 µM
